Assay results taken from ChEMBL document CHEMBL4028917, “(+)-Methyl (1R,2S)-2-{[4-(4-Chlorophenyl)-4-hydroxypiperidin-1-yl]methyl}-1-phenylcyclopropanecarboxylate [(+)-MR200] Derivatives as Potent and Selective Sigma Receptor Ligands: Stereochemistry and Pharmacological Properties” (J Med Chem, 2018).
In brackets after ≈: the same amount, converted by molar mass. Activity calls are given as the source filed them. The calls are words filed in the database; no cut-off is given here.

System: Mus musculus
Assay: Antinociceptive activity in sc dosed CD1 mouse model of mechanical nociception assessed as increase in morphine-induced struggle response latency administered 30 mins before behavioral evaluation by paw pressure test
Assay type: functional, organism-based
Conditions: not given
In short: (§1)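 Female CD1 mice (25–30 g) in the paw pressure test. A 450 g blunt cone was pressed on the dorsal hindpaw until a struggle response, and latency (s) was recorded. Each hindpaw was tested twice, alternately, 1 min apart. Morphine (4 mg/kg) or HPMC vehicle was given s.c. 30 min before testing. Test drugs were given s.c. in HPMC 5 min before morphine. Mean ± SEM, 6–8 animals; one-way ANOVA with Bonferroni.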

| Compound | Activity |
| --- | --- |
| CC(C)OC(=O)[C@]1(c2ccccc2)C[C@H]1CN1CCC(O)(c2ccc(Cl)cc2)CC1 | Dose-dependent effect |

System: not listed separately
Assay: Chemical stability of the compound at pH 7.4 assessed as half life
Assay type: physicochemical
Conditions: buffer
In short: (§2)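 Chemical stability was tested in vitro at 37 °C in aqueous buffer at pH 1.3 (non-enzymatic simulated gastric fluid) or pH 7.4. Half-life and k_obs were reported; means ± SD of three experiments.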

| Compound | half-life |
| --- | --- |
| CC(C)OC(=O)[C@@]1(c2ccccc2)C[C@@H]1CN1CCC(O)(c2ccc(Cl)cc2)CC1 | 91 h |

Target: 5-hydroxytryptamine receptor 2A (Rattus norvegicus) (UniProt P14842)
Sequence (P14842 whole entry): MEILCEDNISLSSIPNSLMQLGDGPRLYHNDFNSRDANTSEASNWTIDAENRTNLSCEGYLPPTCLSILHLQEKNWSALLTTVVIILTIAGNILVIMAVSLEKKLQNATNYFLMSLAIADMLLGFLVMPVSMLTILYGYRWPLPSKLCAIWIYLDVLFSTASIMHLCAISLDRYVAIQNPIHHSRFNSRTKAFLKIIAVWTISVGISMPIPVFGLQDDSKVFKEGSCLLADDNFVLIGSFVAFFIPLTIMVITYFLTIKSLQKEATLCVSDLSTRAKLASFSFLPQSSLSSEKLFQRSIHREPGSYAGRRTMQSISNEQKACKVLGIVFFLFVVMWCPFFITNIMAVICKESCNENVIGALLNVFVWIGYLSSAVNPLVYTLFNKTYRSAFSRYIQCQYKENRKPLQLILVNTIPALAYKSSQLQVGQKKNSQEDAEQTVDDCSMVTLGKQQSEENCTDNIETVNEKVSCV
Assay: Binding affinity to 5-HT2A receptor in rat cortex by liquid scintillation counting method
Conditions: not given

| Compound | Activity |
| --- | --- |
| CC(C)OC(=O)[C@@]1(c2ccccc2)C[C@@H]1CN1CCC(O)(c2ccc(Cl)cc2)CC1 | inactive |

System: not listed separately
Assay: Chemical stability at pH 7.4 assessed as observed rate constant
Assay type: physicochemical
Conditions: buffer
In short: as §2

| Compound | K |
| --- | --- |
| CC(C)OC(=O)[C@@]1(c2ccccc2)C[C@@H]1CN1CCC(O)(c2ccc(Cl)cc2)CC1 | 0.009 h⁻¹ |

System: not listed separately
Assay: Enzymatic stability of the compound in human plasma assessed as half life
Assay type: ADME, cell-free
Conditions: not given
In short: (§3)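 Hydrolysis was followed at 37 °C in rat, mouse or human plasma. Half-life (h) and observed rate constant (h⁻¹) were derived; means ± SD of three experiments.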

| Compound | half-life |
| --- | --- |
| CC(C)OC(=O)[C@@]1(c2ccccc2)C[C@@H]1CN1CCC(O)(c2ccc(Cl)cc2)CC1 | 65.2 h |

Species: Homo sapiens
Assay: Binding affinity to dopamine D4.2 receptor (unknown origin) by liquid scintillation counting method
Conditions: not given

| Compound | Activity |
| --- | --- |
| CC(C)OC(=O)[C@@]1(c2ccccc2)C[C@@H]1CN1CCC(O)(c2ccc(Cl)cc2)CC1 | inactive |

System: Mus musculus
Assay: Antinociceptive activity in CD1 mouse model of mechanical nociception assessed as effect on struggle response latency at 16 to 32 mg/kg, sc administered 30 mins before behavioral evaluation by paw pressure test
Assay type: functional, organism-based
Conditions: not given
In short: as §1

| Compound | Activity |
| --- | --- |
| CC(C)OC(=O)[C@]1(c2ccccc2)C[C@@H]1CN1CCC(O)(c2ccc(Cl)cc2)CC1 | inactive |
| CC(C)OC(=O)[C@@]1(c2ccccc2)C[C@H]1CN1CCC(O)(c2ccc(Cl)cc2)CC1 | inactive |

System: not listed separately
Assay: Enzymatic stability of the compound in mouse plasma assessed as half life
Assay type: ADME, cell-free
Conditions: not given
In short: as §3

| Compound | half-life |
| --- | --- |
| CC(C)OC(=O)[C@@]1(c2ccccc2)C[C@@H]1CN1CCC(O)(c2ccc(Cl)cc2)CC1 | 1.14 h |

Target: Adrenergic receptor alpha-1 (Rattus norvegicus) (UniProt P15823+P23944+P43140)
Assay: Binding affinity to adrenergic alpha1 receptor in rat cortex by liquid scintillation counting method
Conditions: not given

| Compound | Activity |
| --- | --- |
| CC(C)OC(=O)[C@@]1(c2ccccc2)C[C@@H]1CN1CCC(O)(c2ccc(Cl)cc2)CC1 | inactive |

System: Mus musculus
Assay: Reversal of 8 mg/kg, sc BD-1063-induced potentiation of morphine-induced antinociceptive activity in CD1 mouse model of mechanical nociception by measuring struggle response latency at 32 mg/kg, sc administered 30 mins before behavioral evaluation by paw pressure test
Assay type: functional, organism-based
Conditions: not given
In short: as §1

| Compound | Activity |
| --- | --- |
| CC(C)OC(=O)[C@@]1(c2ccccc2)C[C@@H]1CN1CCC(O)(c2ccc(Cl)cc2)CC1 | Active |

System: not listed separately
Assay: Chemical stability of the compound at pH 1.3 assessed as half life
Assay type: physicochemical
Conditions: buffer
In short: as §2

| Compound | half-life |
| --- | --- |
| CC(C)OC(=O)[C@@]1(c2ccccc2)C[C@@H]1CN1CCC(O)(c2ccc(Cl)cc2)CC1 | 83.6 h |

Target: D(3) dopamine receptor (Rattus norvegicus) (UniProt P19020)
Sequence (P19020 whole entry): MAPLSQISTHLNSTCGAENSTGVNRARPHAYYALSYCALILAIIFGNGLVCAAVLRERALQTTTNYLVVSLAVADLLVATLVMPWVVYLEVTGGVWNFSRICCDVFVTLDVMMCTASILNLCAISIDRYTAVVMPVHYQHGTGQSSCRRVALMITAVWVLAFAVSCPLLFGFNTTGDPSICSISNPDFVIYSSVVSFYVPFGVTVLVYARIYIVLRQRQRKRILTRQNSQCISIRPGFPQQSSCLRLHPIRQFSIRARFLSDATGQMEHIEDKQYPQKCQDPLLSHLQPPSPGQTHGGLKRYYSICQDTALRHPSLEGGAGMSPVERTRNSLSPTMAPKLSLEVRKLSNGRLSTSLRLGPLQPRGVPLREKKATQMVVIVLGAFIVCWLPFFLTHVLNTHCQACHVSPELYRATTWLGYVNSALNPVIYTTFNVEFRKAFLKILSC
Assay: Binding affinity to dopamine D3 receptor in rat olfactory tubercle by liquid scintillation counting method
Conditions: not given

| Compound | Activity |
| --- | --- |
| CC(C)OC(=O)[C@@]1(c2ccccc2)C[C@@H]1CN1CCC(O)(c2ccc(Cl)cc2)CC1 | inactive |

System: Mus musculus
Assay: (§4) Antinociceptive activity in CD1 mouse model of mechanical nociception assessed as increase in morphine-induced struggle response latency at 16 to 32 mg/kg, sc administered 30 mins before behavioral evaluation by paw pressure test
Assay type: functional, organism-based
Conditions: not given
In short: as §1

| Compound | Activity |
| --- | --- |
| CC(C)OC(=O)[C@@]1(c2ccccc2)C[C@@H]1CN1CCC(O)(c2ccc(Cl)cc2)CC1 | inactive |
| CC(C)OC(=O)[C@]1(c2ccccc2)C[C@H]1CN1CCC(O)(c2ccc(Cl)cc2)CC1 | Active |
| CC(C)OC(=O)[C@@]1(c2ccccc2)C[C@H]1CN1CCC(O)(c2ccc(Cl)cc2)CC1 | Active |

System: Mus musculus
Assay: Antinociceptive activity in CD1 mouse model of mechanical nociception assessed as effect on struggle response latency at 32 mg/kg, sc administered 30 mins before behavioral evaluation by paw pressure test
Assay type: functional, organism-based
Conditions: not given
In short: as §1

| Compound | Activity |
| --- | --- |
| CC(C)OC(=O)[C@]1(c2ccccc2)C[C@H]1CN1CCC(O)(c2ccc(Cl)cc2)CC1 | inactive |

Target: D(2) dopamine receptor (Rattus norvegicus, UniProt P61169)
Sequence (P61169 whole entry): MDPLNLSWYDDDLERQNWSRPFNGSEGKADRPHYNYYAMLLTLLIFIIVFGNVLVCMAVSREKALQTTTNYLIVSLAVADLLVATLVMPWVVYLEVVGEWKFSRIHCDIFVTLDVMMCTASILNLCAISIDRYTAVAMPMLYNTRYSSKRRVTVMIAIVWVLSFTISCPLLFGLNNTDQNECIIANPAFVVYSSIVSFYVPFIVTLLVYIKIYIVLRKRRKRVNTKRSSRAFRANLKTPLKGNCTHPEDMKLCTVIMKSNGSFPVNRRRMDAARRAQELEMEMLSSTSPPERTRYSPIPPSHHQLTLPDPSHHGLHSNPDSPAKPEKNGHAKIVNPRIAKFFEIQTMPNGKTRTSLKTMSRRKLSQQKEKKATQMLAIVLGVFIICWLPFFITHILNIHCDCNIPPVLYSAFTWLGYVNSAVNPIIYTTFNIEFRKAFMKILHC
Assay: Displacement of [3H]-spiperone from dopamine D2 receptor in rat strriatum after 15 mins by liquid scintillation counting method
Conditions: not given

| Compound | Ki |
| --- | --- |
| COC(=O)C1(c2ccccc2)CC1CN1CCC(O)(c2ccc(Cl)cc2)CC1 (racemic) | 5200 nM |

System: Mus musculus
Assay: as §4, with “at” for “at 16 to”, “evaluation co-treated with 32 mg/kg, sc prototypical sigma1 receptor agonist PRE-084 administered 5 min before injection of morphine” for “evaluation”
Assay type: functional, organism-based
Conditions: not given
In short: as §1

| Compound | Activity |
| --- | --- |
| CC(C)OC(=O)[C@]1(c2ccccc2)C[C@@H]1CN1CCC(O)(c2ccc(Cl)cc2)CC1 | inactive |
| CC(C)OC(=O)[C@]1(c2ccccc2)C[C@H]1CN1CCC(O)(c2ccc(Cl)cc2)CC1 | inactive |
| CC(C)OC(=O)[C@@]1(c2ccccc2)C[C@H]1CN1CCC(O)(c2ccc(Cl)cc2)CC1 | inactive |

Target: Sigma non-opioid intracellular receptor 1 (Cavia porcellus, UniProt Q60492)
Sequence (Q60492 whole entry): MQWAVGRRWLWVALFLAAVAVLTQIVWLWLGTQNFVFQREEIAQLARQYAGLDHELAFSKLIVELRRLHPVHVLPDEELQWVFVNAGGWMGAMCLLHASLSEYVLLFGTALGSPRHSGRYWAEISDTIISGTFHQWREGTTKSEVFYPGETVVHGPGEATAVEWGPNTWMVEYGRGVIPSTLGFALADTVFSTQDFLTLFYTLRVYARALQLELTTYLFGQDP
Assay: Displacement of [3H]-(+)-pentazocine from sigma1 receptor in guinea pig brain membrane after 150 mins by liquid scintillation counting method
Assay type: cell membranes
Conditions: not given

| Compound | Ki |
| --- | --- |
| COC(=O)C1(c2ccccc2)CC1CN1CCC(O)(c2ccc(Cl)cc2)CC1 (racemic) | 14.6 nM |
| CC(C)OC(=O)[C@]1(c2ccccc2)C[C@@H]1CN1CCC(O)(c2ccc(Cl)cc2)CC1 | 20 nM |
| CC(C)OC(=O)[C@@]1(c2ccccc2)C[C@@H]1CN1CCC(O)(c2ccc(Cl)cc2)CC1 | 7 nM |
| CC(C)OC(=O)[C@]1(c2ccccc2)C[C@H]1CN1CCC(O)(c2ccc(Cl)cc2)CC1 | 43 nM |
| CC(C)OC(=O)[C@@]1(c2ccccc2)C[C@H]1CN1CCC(O)(c2ccc(Cl)cc2)CC1 | 67 nM |

Target: not listed separately
Assay: Displacement of [3H]-(+)-DTG from sigma2 receptor in guinea pig brain membrane after 120 mins by liquid scintillation counting method
Assay type: cell membranes, Cavia porcellus
Conditions: not given

| Compound | Ki |
| --- | --- |
| COC(=O)C1(c2ccccc2)CC1CN1CCC(O)(c2ccc(Cl)cc2)CC1 (racemic) | 61.1 nM |
| CC(C)OC(=O)[C@]1(c2ccccc2)C[C@@H]1CN1CCC(O)(c2ccc(Cl)cc2)CC1 | 209 nM |
| CC(C)OC(=O)[C@@]1(c2ccccc2)C[C@@H]1CN1CCC(O)(c2ccc(Cl)cc2)CC1 | 1840 nM |
| CC(C)OC(=O)[C@]1(c2ccccc2)C[C@H]1CN1CCC(O)(c2ccc(Cl)cc2)CC1 | 214 nM |
| CC(C)OC(=O)[C@@]1(c2ccccc2)C[C@H]1CN1CCC(O)(c2ccc(Cl)cc2)CC1 | 1640 nM |

System: not listed separately
Assay: Aqueous solubility of the compound
Assay type: physicochemical
Conditions: not given
In short: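 Water solubility (mg/mL) was measured experimentally; mean ± SD of three experiments.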

| Compound | solubility |
| --- | --- |
| CC(C)OC(=O)[C@@]1(c2ccccc2)C[C@@H]1CN1CCC(O)(c2ccc(Cl)cc2)CC1 | 3100 µg/mL (≈ 7.24 mM) |

System: not listed separately
Assay: Chemical stability at pH 1.3 assessed as observed rate constant
Assay type: physicochemical
Conditions: buffer
In short: as §2

| Compound | K |
| --- | --- |
| CC(C)OC(=O)[C@@]1(c2ccccc2)C[C@@H]1CN1CCC(O)(c2ccc(Cl)cc2)CC1 | 0.009 h⁻¹ |

Target: T1, 5-hydroxytryptamine receptor 3A (Rattus norvegicus) (UniProt P35563)
T1 sequence (whole entry): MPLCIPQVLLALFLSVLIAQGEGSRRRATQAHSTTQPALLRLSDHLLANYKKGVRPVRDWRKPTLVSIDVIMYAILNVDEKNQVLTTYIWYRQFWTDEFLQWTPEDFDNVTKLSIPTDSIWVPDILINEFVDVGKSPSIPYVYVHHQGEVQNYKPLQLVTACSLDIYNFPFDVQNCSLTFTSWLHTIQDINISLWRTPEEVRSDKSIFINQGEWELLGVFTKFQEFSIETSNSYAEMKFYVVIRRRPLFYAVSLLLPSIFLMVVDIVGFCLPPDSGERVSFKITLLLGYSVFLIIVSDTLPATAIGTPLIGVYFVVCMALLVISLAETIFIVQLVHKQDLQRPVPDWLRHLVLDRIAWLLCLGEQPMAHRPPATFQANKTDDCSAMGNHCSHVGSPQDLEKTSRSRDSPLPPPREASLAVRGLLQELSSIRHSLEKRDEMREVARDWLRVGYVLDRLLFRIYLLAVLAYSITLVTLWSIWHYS
Assay: Binding affinity to 5-HT3 receptor in rat cortex by liquid scintillation counting method
Conditions: not given

| Compound | Activity |
| --- | --- |
| CC(C)OC(=O)[C@@]1(c2ccccc2)C[C@@H]1CN1CCC(O)(c2ccc(Cl)cc2)CC1 | inactive |

Species: Cavia porcellus
Assay: Selectivity index, ratio of Ki for sigma2 receptor in guinea pig brain membrane […]
Assay type: cell membranes
Conditions: not given

| Compound | Ratio Ki |
| --- | --- |
| CC(C)OC(=O)[C@]1(c2ccccc2)C[C@@H]1CN1CCC(O)(c2ccc(Cl)cc2)CC1 | 10.5 |
| CC(C)OC(=O)[C@@]1(c2ccccc2)C[C@@H]1CN1CCC(O)(c2ccc(Cl)cc2)CC1 | > 250 |
| CC(C)OC(=O)[C@]1(c2ccccc2)C[C@H]1CN1CCC(O)(c2ccc(Cl)cc2)CC1 | 5 |
| CC(C)OC(=O)[C@@]1(c2ccccc2)C[C@H]1CN1CCC(O)(c2ccc(Cl)cc2)CC1 | 24.4 |

System: Plasma
Assay: Enzymatic stability of the compound in human plasma assessed observed rate constant
Assay type: ADME, cell-free
Conditions: not given
In short: as §3

| Compound | K |
| --- | --- |
| CC(C)OC(=O)[C@@]1(c2ccccc2)C[C@@H]1CN1CCC(O)(c2ccc(Cl)cc2)CC1 | 0.01 h⁻¹ |

System: not listed separately
Assay: Enzymatic stability of the compound in rat plasma assessed as half life
Assay type: ADME, cell-free
Conditions: not given
In short: as §3

| Compound | half-life |
| --- | --- |
| CC(C)OC(=O)[C@@]1(c2ccccc2)C[C@@H]1CN1CCC(O)(c2ccc(Cl)cc2)CC1 | 0.38 h |

System: Plasma
Assay: Enzymatic stability of the compound in rat plasma assessed observed rate constant
Assay type: ADME, cell-free
Conditions: not given
In short: as §3

| Compound | K |
| --- | --- |
| CC(C)OC(=O)[C@@]1(c2ccccc2)C[C@@H]1CN1CCC(O)(c2ccc(Cl)cc2)CC1 | 3.26 h⁻¹ |

System: Plasma
Assay: Enzymatic stability of the compound in mouse plasma assessed observed rate constant
Assay type: ADME, cell-free
Conditions: not given
In short: as §3

| Compound | K |
| --- | --- |
| CC(C)OC(=O)[C@@]1(c2ccccc2)C[C@@H]1CN1CCC(O)(c2ccc(Cl)cc2)CC1 | 0.51 h⁻¹ |

System: Mus musculus
Assay: Antinociceptive activity in CD1 mouse model of mechanical nociception assessed as increase in morphine-induced struggle response latency at 12 to 16 mg/kg, sc administered 30 mins before behavioral evaluation by paw pressure test
Assay type: functional, organism-based
Conditions: not given
In short: as §1

| Compound | Activity |
| --- | --- |
| CC(C)OC(=O)[C@@]1(c2ccccc2)C[C@H]1CN1CCC(O)(c2ccc(Cl)cc2)CC1 | Active |

Target: D(1A) dopamine receptor (Rattus norvegicus, UniProt P18901)
Sequence (P18901 whole entry): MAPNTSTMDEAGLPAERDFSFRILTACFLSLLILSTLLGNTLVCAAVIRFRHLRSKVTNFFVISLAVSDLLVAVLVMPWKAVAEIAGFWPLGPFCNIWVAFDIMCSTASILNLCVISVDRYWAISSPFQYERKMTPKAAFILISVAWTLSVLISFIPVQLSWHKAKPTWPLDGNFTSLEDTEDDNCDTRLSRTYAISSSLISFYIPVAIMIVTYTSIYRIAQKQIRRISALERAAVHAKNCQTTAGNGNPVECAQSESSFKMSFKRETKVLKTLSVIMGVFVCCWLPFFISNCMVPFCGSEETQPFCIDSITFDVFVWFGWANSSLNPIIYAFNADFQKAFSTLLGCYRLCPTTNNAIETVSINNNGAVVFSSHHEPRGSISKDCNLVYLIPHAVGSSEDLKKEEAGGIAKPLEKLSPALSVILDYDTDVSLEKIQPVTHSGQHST
Assay: Binding affinity to dopamine D1 receptor in rat striatum by liquid scintillation counting method
Conditions: not given

| Compound | Ki |
| --- | --- |
| COC(=O)C1(c2ccccc2)CC1CN1CCC(O)(c2ccc(Cl)cc2)CC1 (racemic) | > 10000 nM |
